KCNQ1 pot: potentiates or activates the human KCNQ1 potassium channel; AID 2648; 310,000 compounds, 0.35% hits; B-score at 10 µM; CHO-K1 KCNQ1, thallium flux FluxOR fluorescence; stronger effect = higher value; P51787;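 active = fluorescence ratio B-score, a plate-corrected score, at least three library SD, with initial intensity B-score within 5 SD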
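Doses: Single concentration per compound, DMSO matched to controls | Test system: KCNQ1-transfected CHO-K1 cells | Timing: 90 min dye loading and 20 min compound exposure, both at room temperature | Measured by: Kinetic FluxOR thallium fluorescence, 10-s 1-Hz baseline, 110-s post-stimulus read | Medium: Assay buffer with matched DMSO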
KCNK9 block: human KCNK9 channel inhibition; HEK293 KCNK9, FluxOR thallium flux fluorescence; stronger effect = lower value; B-score at 10 µM; 310,000 compounds, 1.2% hits; AID 488922;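 active = ratio B-score over 3 SD below the library mean, with starting fluorescence within 5 SD of its mean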;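 also: negative B-score means less thallium flux so channel inhibition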
hERG protect: shields human hERG channel from block by proarrhythmic agents; Q12809; CHO-hERG, FluxOR thallium flux, dofetilide IC70 present; activation (rescue from dofetilide block), less the hit threshold, % at 10 µM; 310,000 compounds, 0.51% hits;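 active = activation above the mean of controls blocked by dofetilide plus 5 SD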;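 also: thallium influx through hERG after potassium depolarization seen as dye fluorescence rise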
KCC2 mod: modulators of human KCC2 chloride dependent transport; KCC2 cells, thallium flux FluoZin-2 fluorescence; B-score of Tl+ flux slope (higher = more flux/activation; lower = inhibition) at 10 µM; 190,000 compounds, 2.2% hits; AID 1456;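 active = thallium flux slope and its plate-corrected score both differing from the plate sample mean at a set confidence after two filtering rounds, in either direction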;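 also: slope of fluorescence scaled to starting intensity during 10 to 20 s after thallium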
Target sequence (Q9H2X9 whole entry, looked up): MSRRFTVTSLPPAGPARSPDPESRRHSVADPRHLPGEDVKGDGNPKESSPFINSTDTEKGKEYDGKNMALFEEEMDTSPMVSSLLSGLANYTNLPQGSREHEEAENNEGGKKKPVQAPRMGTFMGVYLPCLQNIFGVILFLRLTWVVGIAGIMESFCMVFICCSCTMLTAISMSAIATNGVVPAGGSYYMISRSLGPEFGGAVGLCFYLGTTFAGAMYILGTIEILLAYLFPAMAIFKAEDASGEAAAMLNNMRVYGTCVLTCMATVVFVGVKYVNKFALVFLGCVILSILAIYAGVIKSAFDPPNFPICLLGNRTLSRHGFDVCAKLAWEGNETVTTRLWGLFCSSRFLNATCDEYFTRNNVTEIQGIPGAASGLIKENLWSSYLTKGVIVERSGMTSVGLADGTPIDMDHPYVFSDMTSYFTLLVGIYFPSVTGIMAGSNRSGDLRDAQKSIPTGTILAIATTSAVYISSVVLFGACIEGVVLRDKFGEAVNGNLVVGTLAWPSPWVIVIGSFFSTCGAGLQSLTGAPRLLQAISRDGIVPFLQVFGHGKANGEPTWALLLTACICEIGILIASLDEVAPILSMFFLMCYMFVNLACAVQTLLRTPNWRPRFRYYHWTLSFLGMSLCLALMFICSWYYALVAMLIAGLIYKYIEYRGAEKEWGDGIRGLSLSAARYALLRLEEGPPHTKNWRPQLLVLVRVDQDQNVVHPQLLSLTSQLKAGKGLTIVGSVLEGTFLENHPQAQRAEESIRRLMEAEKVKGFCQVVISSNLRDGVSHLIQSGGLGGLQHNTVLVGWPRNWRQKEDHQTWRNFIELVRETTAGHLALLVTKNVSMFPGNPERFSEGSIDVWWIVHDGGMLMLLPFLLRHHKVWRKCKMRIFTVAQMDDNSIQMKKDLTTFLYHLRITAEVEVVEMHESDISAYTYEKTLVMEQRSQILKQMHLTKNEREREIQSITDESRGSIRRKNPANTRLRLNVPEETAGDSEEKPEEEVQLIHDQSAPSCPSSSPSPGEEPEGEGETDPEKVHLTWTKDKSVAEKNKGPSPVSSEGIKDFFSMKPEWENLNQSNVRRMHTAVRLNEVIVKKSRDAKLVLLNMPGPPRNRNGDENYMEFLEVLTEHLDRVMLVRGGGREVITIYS
KCNK3 block: human KCNK3 channel inhibition, primary screen; O14649; 340,000 compounds, 0.84% hits; AID 602410; CHO-KCNK3 thallium flux, FluxOR fluorescence; stronger effect = lower value; B-score at 10 µM;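 active = B-score under library mean minus 4 SD, starting fluorescence ratio at most library mean plus 5 SD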;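 also: more negative B-score means stronger inhibition of thallium flux through KCNK3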
KCNQ1 block: human KCNQ1 channel inhibition; CHO-K1 KCNQ1, FluxOR thallium flux fluorescence; stronger effect = higher value; B-score at 10 µM; 310,000 compounds, 1.3% hits; P51787; AID 2642;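 active = compounds whose thallium flux B-score, printed positive for inhibition, exceeds three library SD while starting fluorescence stays within three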;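 also: channel opened by potassium depolarization with thallium stimulus after 20 min compound exposure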
KCNK9 inh conf: human KCNK9 inhibitor confirmation | inhibition, % at 10 µM | 4,900 compounds, 43% hits | HEK293 KCNK9 cells, FluxOR thallium flux fluorescence | shares compounds with KCNK9 block;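 active = thallium signal inhibited by more than 5 SD of the compound-free buffer control wells, on both duplicate plates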
Kir2-1 spec: selectivity of KCNK9 modulators against mouse Kir2.1; shares compounds with KCNK9 block; Kir2.1 cells, FluxOR thallium flux fluorescence; inhibition, % at 10 µM; 4,900 compounds, 4% hits;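 active = thallium signal drop more than 5 SD beyond the mean of the no-compound control wells, seen in both duplicate plates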;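 also: signal is fluorescence rise after thallium addition divided by baseline fluorescence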
HEK293 Tl ctr: second check of KCNK9 modulator effects in non-induced HEK293 cells; shares compounds with KCNK9 block; FluxOR thallium flux; 4,900 compounds, 40% hits; inhibition, % at 10 µM;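 active = thallium signal drop beyond 5 SD of the untreated control mean, on both duplicate plates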
Numbers stand for hits; n = inactive; x = no result given. Rows were chosen to be rich in hits. Some 4.1% of all compounds tested hit in one or more screens of this group.

SMILES	KCNQ1 pot	KCNK9 block	hERG protect	KCC2 mod	KCNK3 block	KCNQ1 block	KCNK9 inh conf	Kir2-1 spec	HEK293 Tl ctr
CC1Cc2ccccc2N1C(=O)CCS(=O)(=O)c1ccc2c(c1)NC(=O)CS2 (stereo not drawn)	n	n	n	x	n	n	x	x	x
CC(=O)NCCOc1nc(N(C)C)nc(N2CCOCC2)n1	n	n	n	n	n	n	x	x	x
Cc1ccc(OCC(=O)NCCNC(=O)c2cnccn2)cc1C	n	n	n	x	n	n	x	x	x
O=C(Cc1cccs1)Nc1ccc(-c2nnc(-c3ccccc3)o2)cc1	n	n	n	n	n	n	x	x	x
O=S(=O)(NCCCNS(=O)(=O)c1c(F)cccc1F)c1ccc2c(c1)OCCO2	x	x	x	x	n	x	x	x	x
COc1ccc(C(C)=O)cc1COC(=O)c1cccnc1Cl	n	n	n	x	n	n	x	x	x
O=C(Nc1sc2c(c1C(=O)NCc1ccco1)CCCC2)c1ccc2c(c1)OCO2	n	-10	n	n	n	n	42%	n	n
CCOC(=O)CSc1nc2c(sc(=S)n2-c2ccccc2OC)c(=O)n1Cc1ccco1	n	-9.1	n	n	n	n	n	n	36%
C=CCN1CN=C(NS(=O)(=O)c2ccc(NC(C)=O)cc2)NC1	n	-10	n	n	n	n	n	n	n
N#C/C(=C(/O)CN1CCCC1)c1nc(-c2ccccc2)cs1	n	n	n	n	n	n	x	x	x
Clc1cc(CSc2ccccc2)nc(-c2ccccc2)n1	n	n	n	n	n	n	x	x	x
CCOC(=O)[C@H]1[C@H]2COc3ccc(C)cc3[C@@H]2N2C(=O)c3cc(Cl)ccc3NC(=O)[C@@]12C	x	x	x	x	n	x	x	x	x
CC(=O)Oc1cccc(NC(=O)c2cccc(C(=O)Nc3cccc(OC(C)=O)c3)c2)c1	n	n	n	x	n	n	x	x	x
COc1ccc(OC)c(C(c2nnnn2C2CCCC2)N2CCN(c3ccccc3)CC2)c1 (stereo not drawn)	n	-8.6	n	n	n	n	58%	n	43%
Cc1cccc(N2CCN(C(=O)c3cc4cc(F)ccc4[nH]3)CC2)c1C	n	n	n	x	n	n	x	x	x
CC1(C)C(=O)Nc2ccccc2N1C(=O)COC(=O)Cc1ccccc1F	x	x	x	x	n	x	x	x	x
Cc1cccc(C(=O)OCC(=O)N2CCCCCC2)c1C	x	x	x	x	n	x	x	x	x
CC(=O)c1ccc(C(=O)N2CCCC(C(=O)c3ccc(Cl)cc3)C2)s1 (stereo not drawn)	n	n	n	x	n	n	n	n	n
Fc1ccc(-c2n[nH]c(=S)n2Cc2ccccc2)cc1	n	n	n	x	n	n	x	x	x
Cc1[nH]n(C(N)=S)c(=O)c1N=Nc1cccc(C(F)(F)F)c1	n	n	n	x	n	n	x	x	x
O=C(OCC(=O)N1CCc2ccccc21)[C@@H]1CCCN1S(=O)(=O)c1ccccc1F	x	x	x	x	n	x	x	x	x
C[C@H](CO)N1C[C@H](C)[C@@H](CN(C)S(=O)(=O)c2ccccc2)Oc2ccc(NC(=O)C3CC3)cc2C1=O	x	x	x	x	n	x	x	x	x
COc1cccc(CN(C)C(c2ccccc2)c2ccccc2)c1OC	n	-8.2	n	x	n	n	n	n	n
CN(C)c1ccc(-c2c(-c3ccc4c(c3)OCO4)noc2-c2ccsc2)cn1	n	-8.7	n	x	n	n	50%	n	47%
COc1cc(/C=C2\C(=N)N3N=CSC3=NC2=O)ccc1OS(=O)(=O)c1ccccc1[N+](=O)[O-]	n	n	n	x	n	n	n	n	n
SMILES	KCNQ1 pot	KCNK9 block	hERG protect	KCC2 mod	KCNK3 block	KCNQ1 block	KCNK9 inh conf	Kir2-1 spec	HEK293 Tl ctr
COc1cc(OC)nc(Oc2ccccc2C(=O)Oc2ccc(F)cc2Cl)n1	n	-9.14	n	n	n	n	59.0%	n	39.0%
O=C(COC(=O)c1cc(S(=O)(=O)N2CCOCC2)c(Cl)cc1Cl)NCc1ccco1	x	x	x	x	n	x	x	x	x
CCN(CC)S(=O)(=O)c1ccc(C)c(NC(=O)CNc2cccc(S(=O)(=O)N3CCOCC3)c2)c1	n	n	n	x	n	n	x	x	x
CCCCNC(=S)N/N=C/C1=CCC2CC1C2(C)C (stereo not drawn)	n	n	n	n	n	n	n	n	n
CC1CCCCC1NC(=O)COC(=O)COc1ccccc1F (stereo not drawn)	x	x	x	x	n	x	x	x	x
CNC(=S)N(CCc1c(C)[nH]c2ccc(Cl)cc12)Cc1cccs1	n	n	n	n	x	n	x	x	x
O=C(c1ccc2c(c1)OCO2)C1CCCN(Cc2c(F)ccc(F)c2F)C1 (stereo not drawn)	n	n	n	x	n	n	n	n	n
COc1ccc(CN2CCC(Cc3ccccc3)CC2)cc1OC	n	n	n	x	n	n	x	x	x
CCc1nc(SCC(=O)NNC(=O)c2ccc(OC)cc2)c2ccccc2n1	n	n	n	n	n	n	x	x	x
CCCCC(=NCCc1c(C)[nH]c2ccc(OC)cc12)C1=C(O)CC(c2ccccc2)CC1=O (stereo not drawn)	n	n	n	n	n	n	n	n	n
COc1ccc2c(COC(=O)[C@H](C)NS(=O)(=O)c3ccccc3F)cc(=O)oc2c1	x	x	x	x	n	x	x	x	x
CCOc1ccccc1OCCCOc1ccc(C)cc1Br	n	n	n	n	n	n	x	x	x
O=c1c2ccccc2ncn1CCCSc1ccccc1	n	n	n	n	n	n	n	n	29.5%
O=C(O)c1ccc(-c2nc(-c3cccc(C(F)(F)F)c3)cs2)cc1	n	n	n	n	n	n	n	n	n
O=C(COC(=O)c1cc([N+](=O)[O-])ccc1NCCO)c1ccc(Cl)cc1	n	n	n	n	n	n	x	x	x
CC1CCCN(S(=O)(=O)c2cccc(C(=O)NCC3CCCO3)c2)C1 (stereo not drawn)	x	x	x	x	n	x	x	x	x
CCOc1ccc(Br)cc1C(=O)N/N=C/c1cccc(C)n1	n	n	n	x	n	n	x	x	x
Oc1ccc(C23CCCC2C2(CCCC2)c2ccc(O)cc2O3)c(O)c1 (stereo not drawn)	x	x	x	x	n	x	x	x	x
Cc1ccc2c(c1)[C@H]1[C@H](CO2)[C@H](c2ccccc2)[C@]2(C)C(=O)Nc3cc(F)ccc3C(=O)N12	x	x	x	x	n	x	x	x	x
CCOC(=O)C1=C(c2ccccc2)OC(N)=C(C#N)C1c1cccnc1 (stereo not drawn)	n	n	n	n	n	n	x	x	x
CC(Sc1n[nH]c(-c2cccs2)n1)C(=O)N1CCCC1 (stereo not drawn)	x	x	x	x	n	x	x	x	x
COc1ccccc1/C=C(\C#N)C(=O)c1cccn1C	n	n	n	x	n	n	x	x	x
O=C(CN1CCCC1)Nc1ccc(F)c(Cl)c1	n	n	n	x	n	n	x	x	x
